Laboratory results reported in ChEMBL document CHEMBL1153381, “Discovery of 2-(5-nitrothiazol-2-ylthio)benzo[d]thiazoles as novel c-Jun N-terminal kinase inhibitors” (Bioorg Med Chem, 2009).

Tests used:
[1] = Inhibition of cJNK phosphorylation by Lantha screen assay
[2] = Inhibition of cJNK phosphorylation by pepJIP1 displacement DELFIA assay
[3] = Inhibition of lethal factor
[4] = target: RAC-alpha serine/threonine-protein kinase (Homo sapiens) (UniProt P31749); experiment: Inhibition of AKT at 100 uM
[5] = target: Mitogen-activated protein kinase 14 (Homo sapiens, UniProt Q16539); experiment: Inhibition of p38alpha
Furin = Furin (Homo sapiens, UniProt P09958); experiment: Inhibition of furin
Liver microsomes = experiment: Metabolic stability in rat liver microsomes assessed as half life; format: ADME, Microsome
Summary of the method: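 Rat liver microsomes (1 mg/mL protein) with 4 μM compound and 2 mM NADPH in 50 mM phosphate pH 7.2, after 5 min preincubation, incubated 1 h at 37.5 °C. Aliquots taken every 15 min were quenched with methanol plus internal standard and analysed by LC–MS. Run in duplicate with 2 control compounds of known half-life.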

[6] = Inhibition of cJNK phosphorylation in TNF-alpha-stimulated HL60 cells by Lantha screen assay; format: cell-based; conditions: HL-60
[7] = Metabolic stability in rat plasma assessed as drug level remaining after 1 hr; format: ADME, cell-free; conditions: read-out: Stability
Summary of the method: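 Fresh rat plasma with 1 μM compound (2.5% final DMSO) at 37 °C, stopped at 0, 30 and 60 min with methanol plus internal standard, analysed by LC–MS. Percent parent remaining was taken against 0 min from peak-area ratios to internal standard. Run in duplicate with a plasma-labile positive control.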

Sequence of Furin (P09958 whole entry): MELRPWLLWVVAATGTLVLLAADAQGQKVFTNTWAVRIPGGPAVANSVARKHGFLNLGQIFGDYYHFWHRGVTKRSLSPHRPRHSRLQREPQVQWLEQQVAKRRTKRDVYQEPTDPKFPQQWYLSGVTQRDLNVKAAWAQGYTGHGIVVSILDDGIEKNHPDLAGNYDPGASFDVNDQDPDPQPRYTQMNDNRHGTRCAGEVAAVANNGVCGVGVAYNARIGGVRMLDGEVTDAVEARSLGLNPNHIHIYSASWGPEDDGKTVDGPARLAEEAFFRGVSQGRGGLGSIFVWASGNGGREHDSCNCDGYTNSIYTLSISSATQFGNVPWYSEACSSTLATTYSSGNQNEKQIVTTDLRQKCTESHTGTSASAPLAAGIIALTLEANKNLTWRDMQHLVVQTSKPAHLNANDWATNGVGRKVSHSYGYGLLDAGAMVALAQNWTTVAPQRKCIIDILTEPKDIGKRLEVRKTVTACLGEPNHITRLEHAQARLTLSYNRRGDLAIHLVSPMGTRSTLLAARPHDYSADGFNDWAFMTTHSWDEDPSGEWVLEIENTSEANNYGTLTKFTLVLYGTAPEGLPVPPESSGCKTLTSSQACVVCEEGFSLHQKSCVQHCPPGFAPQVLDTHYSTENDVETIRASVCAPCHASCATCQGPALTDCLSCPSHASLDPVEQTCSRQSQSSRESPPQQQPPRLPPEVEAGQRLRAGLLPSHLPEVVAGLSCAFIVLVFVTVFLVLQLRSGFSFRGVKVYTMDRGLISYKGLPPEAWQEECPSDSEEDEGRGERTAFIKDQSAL
Sequence of Mitogen-activated protein kinase 14 (Q16539 whole entry): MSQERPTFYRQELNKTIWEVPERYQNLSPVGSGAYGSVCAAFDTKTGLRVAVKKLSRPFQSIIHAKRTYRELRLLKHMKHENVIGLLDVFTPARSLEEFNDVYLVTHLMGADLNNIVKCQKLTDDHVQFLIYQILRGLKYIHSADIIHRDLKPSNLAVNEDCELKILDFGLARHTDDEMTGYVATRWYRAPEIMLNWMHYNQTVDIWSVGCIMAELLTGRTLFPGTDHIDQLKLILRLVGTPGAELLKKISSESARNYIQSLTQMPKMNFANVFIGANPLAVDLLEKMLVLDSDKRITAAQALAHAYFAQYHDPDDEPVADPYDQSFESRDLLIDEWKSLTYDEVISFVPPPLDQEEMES
Sequence of RAC-alpha serine/threonine-protein kinase (Homo sapiens) (P31749 whole entry): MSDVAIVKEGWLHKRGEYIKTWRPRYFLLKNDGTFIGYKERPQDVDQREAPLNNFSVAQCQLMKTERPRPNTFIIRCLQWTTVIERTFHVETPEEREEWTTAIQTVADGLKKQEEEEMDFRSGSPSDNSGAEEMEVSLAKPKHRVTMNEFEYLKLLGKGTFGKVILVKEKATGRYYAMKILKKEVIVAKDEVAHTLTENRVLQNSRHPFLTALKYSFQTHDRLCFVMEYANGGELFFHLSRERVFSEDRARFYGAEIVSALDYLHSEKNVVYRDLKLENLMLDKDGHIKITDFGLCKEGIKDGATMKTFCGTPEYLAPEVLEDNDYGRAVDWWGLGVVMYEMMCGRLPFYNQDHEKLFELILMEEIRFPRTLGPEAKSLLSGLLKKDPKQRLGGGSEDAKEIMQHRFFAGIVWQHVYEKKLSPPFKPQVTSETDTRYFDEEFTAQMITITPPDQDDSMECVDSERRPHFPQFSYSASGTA

| Structure (SMILES) | IC50 [1] | IC50 [2] | also measured |
| --- | --- | --- | --- |
| Nc1nc(Sc2ncc([N+](=O)[O-])s2)c2nc[nH]c2n1 | 55 µM | 1000 nM |  |
| O=[N+]([O-])c1cnc(Sc2nc3cc(Cl)c(Cl)cc3[nH]2)s1 | 23 µM | 1500 nM |  |
| O=[N+]([O-])c1cnc(Sc2nc3ccccc3o2)s1 | 2.7 µM | 240 nM |  |
| COc1ccc2[nH]c(Sc3ncc([N+](=O)[O-])s3)nc2c1 | 4.7 µM | 130 nM |  |
| COc1ccccc1-c1nnc(Sc2nc3ccc(Cl)cc3s2)n1-c1ccccc1 | > 50 µM |  |  |
| Cn1c(Sc2nc3ccc(Cl)cc3s2)nnc1-c1ccc2ncccc2c1 | > 50 µM |  |  |
| O=[N+]([O-])c1cnc(Sc2nc3cc(Cl)ccc3s2)s1 | > 50 µM | > 1000 nM |  |
| Cn1c(Sc2ncc([N+](=O)[O-])s2)nc2ccccc21 | > 50 µM | 1500 nM |  |
| Cc1ccc2nc(Sc3ncc([N+](=O)[O-])s3)oc2c1 | > 50 µM | 290 nM |  |
| O=[N+]([O-])c1ccc2nc(Sc3ncc([N+](=O)[O-])s3)[nH]c2c1 | 6.4 µM | 3200 nM |  |
| Cc1nnc(Sc2nc3ccc(Cl)cc3s2)n1-c1ccc2c(c1)OCCO2 | > 50 µM |  |  |
| CO/N=C(\C(=O)Sc1nc2ccccc2s1)c1csc(N)n1 | > 50 µM | 1700 nM |  |
| Cc1ccc2[nH]c(Sc3ncc([N+](=O)[O-])s3)nc2c1 | 3.8 µM | 20 nM |  |
| Cn1c(Sc2nc3ccc(Cl)cc3s2)nnc1-c1cccs1 | > 50 µM |  |  |
| COc1ccc2sc(Sc3ncc([N+](=O)[O-])s3)nc2c1 | 1.8 µM | 100 nM | IC50 [3]: > 100 µM; inhibition [4]: 5%; IC50 [5]: > 100 µM; IC50 (Furin): > 50 µM |
| O=[N+]([O-])c1cnc(Sc2nc3ncccc3s2)s1 | 4.2 µM | 400 nM |  |
| Nc1ncnc2nc(Sc3ncc([N+](=O)[O-])s3)[nH]c12 | 27 µM | > 1000 nM |  |
| Nc1ncnc2[nH]c(SCc3ccc(C(=O)O)cc3)nc12 | 70 µM |  |  |
| O=[N+]([O-])c1cnc(Sc2nc3cc(Cl)ccc3o2)s1 | 27 µM | 110 nM |  |
| O=[N+]([O-])c1cnc(Sc2nc3cc(S(=O)(=O)O)ccc3[nH]2)s1 | > 50 µM |  |  |
| O=[N+]([O-])c1cnc(Sc2nc3cc(C(F)(F)F)ccc3[nH]2)s1 | 20.2 µM | 140 nM |  |
| O=[N+]([O-])c1cnc(Sc2nc3ccccc3s2)s1 | 1.8 µM | 160 nM | t1/2 (Liver microsomes): 70 min; IC50 [3]: > 100 µM; inhibition [4]: 2%; IC50 [6]: 15 µM; IC50 [5]: > 100 µM; IC50 (Furin): > 50 µM; remaining at 1 h [7]: 80% |
| O=C(O)c1ccc(CSc2nc3ccccc3[nH]2)cc1 | > 100 µM |  |  |
| Cn1c(Sc2nc3ccc(Cl)cc3s2)nnc1-c1ccc(Cl)cc1Cl | > 50 µM |  |  |
| O=[N+]([O-])c1ccc(Sc2nc3ccccc3o2)c([N+](=O)[O-])c1 | > 100 µM |  |  |
| O=[N+]([O-])c1cnc(Sc2nc3ccccc3[nH]2)s1 | 8.1 µM | 670 nM |  |
| CCOc1ccc2nc(Sc3ncc([N+](=O)[O-])s3)sc2c1 | > 50 µM |  |  |
| O=[N+]([O-])c1cnc(Sc2nc3ccc(Cl)cc3s2)s1 | > 50 µM | 796 nM |  |
